Results published in ChEMBL document CHEMBL1132243, “Structure-activity relationships of L-dioxolane uracil nucleosides as anti-Epstein Barr virus agents” (J Med Chem, 1999).

Tests used:
[1] = Cytotoxicity on human P3HR1 derived H1 cells; assay type: functional; conditions: read-out: ID50 (the source's name)
Procedure, shortened: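 H1 cells seeded at 2 × 10^5 cells/well with various compound concentrations for 3 days, then counted. ID50 is the dose giving a 50% drop in cell number versus the untreated control. Medium was RPMI 1640 with 10% dialyzed FBS, 37 °C, 5% CO2.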

[2] = system: Human gammaherpesvirus 4; experiment: (§1) Effective concentration of compound against Epstein Barr virus was determined; assay type: functional, organism-based
Procedure, shortened: (§2)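 Log-phase H1 cells seeded at 2 × 10^5 cells/well, exposed to a range of concentrations at 37 °C for 5 days. EBV DNA was measured by slot blot of freeze-thaw lysates in 10 mM Tris-HCl pH 7.5 with RNase A (50 μg/mL final, 55 °C, 2 h), probed with EBV EcoRI fragment, then reprobed with Alu. The EBV/Alu ratio was compared with untreated cells.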

[3] = system: Human gammaherpesvirus 4; experiment: as §1; assay type: functional; procedure, shortened: as §2
[4] = Toxicity of compound was determined as decrease in mt-DNAcontent in human P3HR1 derived H1 cells; assay type: cell-based
Procedure, shortened: (§3)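 H1 cells (high-yield EBV producers derived from P3HR1), kept in log growth for 2 days, seeded at 2 × 10^5 cells/well with or without compound at various concentrations, 37 °C for 5 days. Lysed by freeze-thaw, RNase A treated, slot-blotted, then hybridized with a mitochondrial DNA probe after the Alu probe was stripped. mtDNA content compared with untreated cells.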

[5] = Selective Index (ID50/EC90)
[6] = Compound was tested for cytotoxicity against mt-DNA; procedure, shortened: as §3
[7] = Selective Index from ID50 to that of EC90

EC50 ([2]; human gammaherpesvirus 4) [µM] | Compound | IC50 ([1]; Homo sapiens, H1) [µM] | EC90 [3] [µM] | Toxicity [4] [µM] | further results
4 | O=c1[nH]c(=O)n(C2COC(CO)O2)cc1C(F)(F)F (stereo not given) | > 100 |  |  | 
50 | O=c1[nH]c(=O)n([C@H]2CO[C@@H](CO)O2)cc1F | > 100 |  | > 50 | 
> 50 | O=c1ccn([C@H]2CO[C@@H](CO)O2)c(=O)[nH]1 |  |  |  | 
0.6 | O=c1[nH]c(=O)n(C2COC(CO)O2)cc1Cl (stereo not given) | > 100 | 1.37 | > 50 | Selectivity index [7]: > 72

The next lines start with the compound.

Compound | EC50 ([2]; human gammaherpesvirus 4) [µM] | IC50 ([1]; Homo sapiens, H1) [µM] | EC90 [3] [µM] | Toxicity [4] [µM] | further results
O=c1[nH]c(=O)n(C2COC(CO)O2)cc1I (stereo in doubt; 17) [listing 1 of 2 here] |  |  | 0.16 | > 50 | IC50 [1]: > 1000 µM; EC50 [2]: 0.033 µM
O=c1[nH]c(=O)n([C@H]2CO[C@@H](CO)O2)cc1Br | 0.19 | > 1000 | 0.48 |  | Selectivity index [5]: > 2080; Toxicity [6]: > 50 µM
O=c1[nH]c(=O)n(C2COC(CO)O2)cc1I (stereo in doubt) |  |  |  |  | IC50 [1]: 18 µM; EC50 [2]: 7.6 µM
O=c1[nH]c(=O)n(C2COC(CO)O2)cc1I (stereo in doubt; 17) [listing 2 of 2 here] |  |  |  |  | Selectivity index [7]: > 6250
Nc1nc2c(ncn2COC(CO)CO)c(=O)[nH]1 [GANCICLOVIR] | 5 | 75 |  |  | 
